Experimental data: PMC4878412 (Cancer chemotherapy and pharmacology, 2015)

Key:
[1] = In vivo retention of RK-33 in plasma, liver and lungs 48 h after administration; settings: mice, 48 h after intraperitoneal injection of 0.80 mg free RK-33
Method in brief: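 Female athymic NCr-nu/nu mice (4–5 weeks, three animals) got free test compound 0.8 mg i.p. and were killed at 48 h. Blood was drawn intracardially into heparin tubes and spun at 8000 rpm for 5 min. Liver and lungs were weighed and homogenised in 3 volumes cold PBS. Plasma or homogenate (0.1 mL) was extracted with 1 mL chloroform/isopropanol (1:1), shaken 3 min and centrifuged.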

[2] = free RK-33; no method in this paper, no reference given; cited from earlier work
DDX3 = settings: ref [1]; cited from earlier work
[3] = ref [1]; cited from earlier work
[4] = ref [1]; cited from earlier work; remark: listed apart in the source

Substance: RK-33
- RK-33 in liver [1]: < 1 µg/mL
- RK-33 in lungs [1]: < 1 µg/mL
- RK-33 in plasma [1]: < 1 µg/mL
- Systemic half-life (t½) [2]: 7.3 h
- Inhibition of DDX3 (in words) (DDX3): effectively inhibits
- Cell cycle effect (in words) [3]: induce G1 arrest
- Toxicity in mice (in words) [4]: little or no toxicity
